In ChEMBL document CHEMBL1123157, “Thromboxane synthetase inhibitors and antihypertensive agents. 1. N-[(1H-imidazol-1-yl)alkyl]aryl amides and N-[(1H-1,2,4-triazol-1-yl)alkyl]aryl amides” (J Med Chem, 1986):
The source made the active and inactive calls.

Legend:
[1] = tested on: Rattus norvegicus; assay: Antihypertensive activity in spontaneously hypertensive rats tested at 100 mg/kg po/day for 2 days; format: functional, organism-based; parameters: dose 100 mg/kg
In short: (§1)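 Male 16-week-old Okamoto SHR (mean arterial pressure about 170 mmHg), 1-3 rats per compound. Given by gavage in 2% preboiled starch (50 mg/mL), 100 mg/kg or less, with 0.9% NaCl load (25 mL/kg). Second dose without saline 24 h later. Mean arterial pressure measured 28 h after first dose. Active if ≤116 mmHg in one rat or mean ≤122 mmHg in two.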

[2] = target: T1, Thromboxane-A synthase (Rattus norvegicus) (UniProt P49430); assay: Inhibitory activity for thromboxane synthetase determined by TXB2 levels in platelets from spontaneously hypertensive rats.; parameters: concentration or dose not given beside the values; settings: concentration not given here
T1 sequence (whole entry): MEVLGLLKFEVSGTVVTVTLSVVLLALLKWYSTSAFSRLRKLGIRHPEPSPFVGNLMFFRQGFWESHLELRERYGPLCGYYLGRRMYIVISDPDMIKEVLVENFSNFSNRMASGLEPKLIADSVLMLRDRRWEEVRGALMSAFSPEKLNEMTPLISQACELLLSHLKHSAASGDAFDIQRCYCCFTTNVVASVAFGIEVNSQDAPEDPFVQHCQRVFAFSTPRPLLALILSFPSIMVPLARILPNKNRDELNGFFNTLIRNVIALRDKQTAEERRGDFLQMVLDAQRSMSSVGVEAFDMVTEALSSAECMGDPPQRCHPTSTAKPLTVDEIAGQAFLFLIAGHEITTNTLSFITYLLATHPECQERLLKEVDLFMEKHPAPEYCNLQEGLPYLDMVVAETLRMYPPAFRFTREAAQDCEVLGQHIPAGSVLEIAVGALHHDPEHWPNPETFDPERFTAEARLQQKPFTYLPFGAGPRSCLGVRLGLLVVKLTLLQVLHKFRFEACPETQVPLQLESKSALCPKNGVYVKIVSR
In short: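 Washed SHR platelets in oxygenated Krebs phosphate buffer, pH 7.4, 4.5-6.0 × 10^4/μL, incubated with vehicle or drug for 10 min at 37 °C. Stopped with ice and citric acid. Supernatant TXB2 measured by RIA; TXB2 in boiled controls subtracted; % inhibition calculated. IC50 read graphically from % inhibition vs log concentration; single-point screen at 10^-4 M.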

[3] = tested on: Rattus norvegicus; assay: Antihypertensive activity in spontaneously hypertensive rats at 100 mg/kg po/day for 2 days; format: functional, organism-based; parameters: dose 100 mg/kg; in short: as §1

inhibition [2] [%]	Structure (SMILES)	Activity [1]	Activity [3]
88	O=C(NCCCCn1cncn1)c1ccc(Br)cc1	inactive	
65	O=C(NCCCn1cncn1)c1ccc(C(=O)c2ccccc2)cc1	inactive	
0	O=C(Cc1cccc(Cl)c1)NCCCn1cncn1	inactive	
86	O=C(COc1ccccc1)NCCCn1ccnc1	inactive	
93	O=C(NCCCn1ccnc1)c1ccc(C(F)(F)F)cc1		Active
80	CS(=O)(=O)c1ccc(C(=O)NCCCn2ccnc2)cc1	inactive	
93	Cc1cn(CCCNC(=O)c2cccc(Br)c2)cn1	inactive	
100	O=C(NCCCn1ccnc1)C1CC1c1ccccc1 (configuration not stated)	inactive	
100	CC(CNC(=O)c1ccc(Cl)cc1)Cn1ccnc1 (configuration not stated)	inactive	
93	O=C(NCCCn1ccnc1)c1ccc(Cl)c(Cl)c1	inactive	
70	COc1ccc(C(=O)NCCCn2cncn2)cc1	inactive	
59	Cc1nccn1CCCNC(=O)c1cccc(Cl)c1	inactive	
86	CC(CNC(=O)c1ccc(Cl)c(Cl)c1)Cn1ccnc1 (configuration not stated)	inactive	
64	Cc1nccn1CCCNC(=O)c1cccc(Br)c1	inactive	
75	Cc1nccn1CCCNC(=O)c1cccc(C(F)(F)F)c1	inactive	
89	COc1ccc(C(=O)NCCCn2ccnc2)cc1	inactive	
86	CC(C)(C)c1ccc(C(=O)NCCCn2cncn2)cc1	inactive	
50	O=C(NCCCn1ccnc1)c1ccccc1Br	inactive	
71	CCCCOc1ccc(C(=O)NCCCn2cncn2)cc1	inactive	
86	CCNc1ccccc1C(=O)NCCCn1ccnc1	inactive	
66	Cc1nccn1CCCNC(=O)c1ccc(Br)cc1	inactive	

inhibition [2] [%]	Structure (SMILES)	Activity [1]	Activity [3]
83	Cc1ccc(C(=O)NCCCn2ccnc2)cc1	inactive	
93	CC(CCNC(=O)c1cccc(Cl)c1)n1ccnc1 (configuration not stated)	inactive	
85	O=C(COc1ccc(Cl)cc1)NCCCn1ccnc1	inactive	
93	O=C(NC/C=C/Cn1ccnc1)c1ccc(C(F)(F)F)cc1 (stereo in doubt; 53)	inactive	
40	O=C(NCCCn1cncn1)c1ccc(Br)cc1	inactive	
95	O=C(NC/C=C/Cn1ccnc1)c1ccc(C(F)(F)F)cc1 (stereo in doubt; 54)	inactive	
82	Cc1nccn1CCCNC(=O)c1ccc(Cl)c(Cl)c1	inactive	
99	CC(=O)Nc1ccc(C(=O)NCCCn2ccnc2)cc1	inactive	
23	O=C(O)c1ccccc1C(=O)NCCCn1cncn1	inactive	
85	O=C(NCCCn1cncn1)c1cccc(Br)c1	inactive	
96	O=C(NCCCn1ccnc1)c1ccccc1	inactive	
100	COc1cc(C(=O)NCCCn2ccnc2)cc(OC)c1OC	inactive	
91	N#Cc1ccc(C(=O)NCCCn2ccnc2)cc1	inactive	
59	O=C(NCCn1ccnc1)c1ccc(Cl)c(Cl)c1	inactive	
50	O=C(O)c1ccccc1C(=O)NCCCCn1ccnc1	inactive	
75	CCCCOc1ccc(C(=O)NCCCn2ccnc2)cc1	inactive	
91	CC(CCNC(=O)c1ccc(Br)cc1)n1ccnc1 (configuration not stated)	inactive	
79	O=C(NCCCCCn1cncn1)c1ccc(Cl)cc1	inactive	
64	COc1cc(C(=O)NCCCn2cncn2)cc(OC)c1OC	inactive	
91	O=C(NC/C=C/Cn1ccnc1)c1ccc(Cl)cc1 (stereo in doubt; 52)	inactive	
100	O=C(NCCCn1ccnc1)c1ccc(-c2ccccc2)cc1	inactive	

inhibition [2] [%]	Structure (SMILES)	Activity [1]	Activity [3]
0	O=C(NCCn1cncn1)c1ccc(Br)cc1	inactive	
84	O=C(NCCCn1ccnc1)c1ccccc1F	inactive	
96	CC(CCNC(=O)c1ccc(Cl)cc1)n1ccnc1 (configuration not stated)	inactive	
47	O=C(/C=C/c1ccc(Cl)cc1)NCCCn1cncn1	inactive	
98	O=C(O)c1ccc(OCCn2ccnc2)cc1		
67	O=C(NCCCn1cncn1)c1ccc(F)cc1	inactive	
65	O=C(NCCCn1cncn1)c1ccccc1-c1ccccc1	inactive	
52	O=C(NCCCCn1cncn1)c1ccc(Cl)cc1	inactive	
91	O=C(NCCCCn1ccnc1)c1ccccc1	inactive	
100	O=C(NCCCCCn1ccnc1)c1ccc(Br)cc1	inactive	
93	CN(C)c1ccc(C(=O)NCCCn2ccnc2)cc1	inactive	
96	O=C(NCCCn1ccnc1)c1cccc(F)c1	inactive	
25	O=C(NCCCn1cncn1)c1ccccc1F	inactive	
100	O=C(NCCCCn1ccnc1)c1ccc(Cl)c(Cl)c1	inactive	
94	CC(CCNC(=O)c1ccc(C(F)(F)F)cc1)n1ccnc1 (configuration not stated)	inactive	
32	CCc1nccn1CCCNC(=O)c1ccc(Cl)cc1	inactive	
82	O=C(NCCCn1cncn1)c1cccc(F)c1	inactive	
89	O=C(NCCCCn1cncn1)c1ccccc1-c1ccccc1	inactive	
33	O=C(Cc1ccc(F)cc1)NCCCn1ccnc1	inactive	
87	O=C(NCCCCn1cncn1)c1cccc(Cl)c1	inactive	
72	O=C(NCCCn1cncn1)c1cccc([N+](=O)[O-])c1	inactive	

inhibition [2] [%]	Structure (SMILES)	Activity [1]	Activity [3]
87	O=C(NCCCn1ccnc1)c1ccc(F)cc1	inactive	
82	O=C(O)c1ccccc1C(=O)NCCCn1ccnc1	inactive	
100	O=C(NCCCCCCCCn1ccnc1)c1ccc(Br)cc1		
71	O=C(NCCCn1cncn1)c1cccc(C(F)(F)F)c1	inactive	
86	O=C(NCCCn1cncn1)c1cccc(Cl)c1	inactive	
64	O=C(CCc1ccccc1)NCCCn1ccnc1	inactive	
80	O=C(NCCCn1ccnc1)C(=O)c1ccccc1	inactive	
81	O=C(NCCCCCn1cncn1)c1ccc(Br)cc1	inactive	
99	Cc1cn(CCCNC(=O)c2ccc(I)cc2)cn1	inactive	
16	O=C(NCCCn1cncn1)c1ccc(Cl)cc1	inactive	
56	O=C(COc1ccc(Cl)cc1)NCCCn1cncn1	inactive	
90	CC(=O)c1ccc(C(=O)NCCCn2ccnc2)cc1	inactive	
75	CC(=O)Nc1ccc(C(=O)NCCCn2cncn2)cc1	inactive	
38	O=C(NCCCCn1cncn1)c1ccc(C(F)(F)F)cc1	inactive	
82	O=C(NCCCCn1cncn1)c1ccc(Cl)c(Cl)c1	inactive	
57	CNc1ccccc1C(=O)NCCCn1ccnc1	inactive	
100	O=C(NC/C=C/Cn1ccnc1)c1ccc(Cl)cc1 (stereo in doubt; 51)	inactive	
100	O=C(NCCCn1ccnc1)c1ccc(C(=O)c2ccccc2)cc1	inactive	
100	O=C(NCCCn1ccnc1)c1ccccc1Cl	inactive	
